Tested on: U2OS
Assay: Multiplex assay against U2OS
Format: toxicity, cell-based
Conditions: human
In short: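 Values for tubulin, mitochondrial-mass and membrane-permeability phenotypes are per cents of cells with healthy nuclei. These cells were identified by CellPathfinder machine-learning gating of live cells that had been stained at seeding with Hoechst33342, BioTracker Green Microtubule Cytoskeleton Dye, MitoTracker Red and Annexin V Alexa Fluor 680 and imaged on a CQ1 microscope at 37°C and 5% CO2 after compound addition. The gating first set Hoechst high-intensity objects apart from normal cells, then split normal cells into healthy, pyknosed or fragmented nuclei, and pyknosed cells into mitotic or apoptotic.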

[1] = 12 h, 1 µM, compound concentration 1 uM, replicate 1
[2] = 12 h, 1 µM, compound concentration 1 uM, replicate 2
[3] = 12 h, 10 µM, compound concentration 10 uM, replicate 1
[4] = 12 h, 10 µM, compound concentration 10 uM, replicate 2
[5] = 24 h, 1 µM, compound concentration 1 uM, replicate 1
[6] = 24 h, 1 µM, compound concentration 1 uM, replicate 2
[7] = 24 h, 10 µM, compound concentration 10 uM, replicate 1
[8] = 24 h, 10 µM, compound concentration 10 uM, replicate 2
[9] = 48 h, 1 µM, compound concentration 1 uM, replicate 1
[10] = 48 h, 1 µM, compound concentration 1 uM, replicate 2
[11] = 48 h, 10 µM, compound concentration 10 uM, replicate 1
[12] = 48 h, 10 µM, compound concentration 10 uM, replicate 2

SMILES: CC(C)(C)c1cc(NC(=O)Nc2ccc(-c3cn4c(n3)sc3cc(OCCN5CCOCC5)ccc34)cc2)no1 [QUIZARTINIB]
- Population Apoptotic (%) [1]: 48%
- Population Fragmented Nuclei (%) [1]: 24%
- Population Healthy Nuclei (%) [1]: 61%
- Population Hoechst High Intensity Objects (%) [1]: 6%
- Population Membrane Permeable-Phenotype (%) [1]: 13%
- Population Mitochondria Different-Phenotype (%) [1]: 4%
- Population Mitotic Cells (%) [1]: 51%
- Population Normal (%) [1]: 93%
- Population Pyknosed Nuclei (%) [1]: 14%
- Population Tubulin-Different-Phenotype (%) [1]: 8%
- Total Cell Count [1]: 213
- Population Apoptotic (%) [2]: 78%
- Population Fragmented Nuclei (%) [2]: 17%
- Population Healthy Nuclei (%) [2]: 70%
- Population Hoechst High Intensity Objects (%) [2]: 1%
- Population Membrane Permeable-Phenotype (%) [2]: 6%
- Population Mitochondria Different-Phenotype (%) [2]: 6%
- Population Mitotic Cells (%) [2]: 21%
- Population Normal (%) [2]: 98%
- Population Pyknosed Nuclei (%) [2]: 11%
- Population Tubulin-Different-Phenotype (%) [2]: 4%
- Total Cell Count [2]: 119
- Population Apoptotic (%) [3]: 58%
- Population Fragmented Nuclei (%) [3]: 30%
- Population Healthy Nuclei (%) [3]: 47%
- Population Hoechst High Intensity Objects (%) [3]: 13%
- Population Membrane Permeable-Phenotype (%) [3]: 85%
- Population Mitochondria Different-Phenotype (%) [3]: 26%
- Population Mitotic Cells (%) [3]: 41%
- Population Normal (%) [3]: 86%
- Population Pyknosed Nuclei (%) [3]: 21%
- Population Tubulin-Different-Phenotype (%) [3]: 76%
- Total Cell Count [3]: 197
- Population Apoptotic (%) [4]: 23%
- Population Fragmented Nuclei (%) [4]: 11%
- Population Healthy Nuclei (%) [4]: 65%
- Population Hoechst High Intensity Objects (%) [4]: 6%
- Population Membrane Permeable-Phenotype (%) [4]: 62%
- Population Mitochondria Different-Phenotype (%) [4]: 33%
- Population Mitotic Cells (%) [4]: 76%
- Population Normal (%) [4]: 94%
- Population Pyknosed Nuclei (%) [4]: 22%
- Population Tubulin-Different-Phenotype (%) [4]: 54%
- Total Cell Count [4]: 100
- Population Apoptotic (%) [5]: 57%
- Population Fragmented Nuclei (%) [5]: 25%
- Population Healthy Nuclei (%) [5]: 56%
- Population Hoechst High Intensity Objects (%) [5]: 2%
- Population Membrane Permeable-Phenotype (%) [5]: 15%
- Population Mitochondria Different-Phenotype (%) [5]: 8%
- Population Mitotic Cells (%) [5]: 42%
- Population Normal (%) [5]: 97%
- Population Pyknosed Nuclei (%) [5]: 17%
- Population Tubulin-Different-Phenotype (%) [5]: 7%
- Total Cell Count [5]: 234
- Population Apoptotic (%) [6]: 62%
- Population Fragmented Nuclei (%) [6]: 15%
- Population Healthy Nuclei (%) [6]: 72%
- Population Hoechst High Intensity Objects (%) [6]: 0%
- Population Membrane Permeable-Phenotype (%) [6]: 9%
- Population Mitochondria Different-Phenotype (%) [6]: 4%
- Population Mitotic Cells (%) [6]: 37%
- Population Normal (%) [6]: 99%
- Population Pyknosed Nuclei (%) [6]: 12%
- Population Tubulin-Different-Phenotype (%) [6]: 5%
- Total Cell Count [6]: 134
- Population Apoptotic (%) [7]: 63%
- Population Fragmented Nuclei (%) [7]: 34%
- Population Healthy Nuclei (%) [7]: 34%
- Population Hoechst High Intensity Objects (%) [7]: 11%
- Population Membrane Permeable-Phenotype (%) [7]: 55%
- Population Mitochondria Different-Phenotype (%) [7]: 38%
- Population Mitotic Cells (%) [7]: 36%
- Population Normal (%) [7]: 88%
- Population Pyknosed Nuclei (%) [7]: 30%
- Population Tubulin-Different-Phenotype (%) [7]: 45%
- Total Cell Count [7]: 195
- Population Apoptotic (%) [8]: 51%
- Population Fragmented Nuclei (%) [8]: 10%
- Population Healthy Nuclei (%) [8]: 58%
- Population Hoechst High Intensity Objects (%) [8]: 2%
- Population Membrane Permeable-Phenotype (%) [8]: 40%
- Population Mitochondria Different-Phenotype (%) [8]: 32%
- Population Mitotic Cells (%) [8]: 48%
- Population Normal (%) [8]: 97%
- Population Tubulin-Different-Phenotype (%) [8]: 30%
- Total Cell Count [8]: 96
- Population Apoptotic (%) [9]: 60%
- Population Fragmented Nuclei (%) [9]: 21%
- Population Healthy Nuclei (%) [9]: 61%
- Population Hoechst High Intensity Objects (%) [9]: 3%
- Population Membrane Permeable-Phenotype (%) [9]: 7%
- Population Mitochondria Different-Phenotype (%) [9]: 2%
- Population Mitotic Cells (%) [9]: 39%
- Population Normal (%) [9]: 96%
- Population Pyknosed Nuclei (%) [9]: 16%
- Population Tubulin-Different-Phenotype (%) [9]: 3%
- Total Cell Count [9]: 297
- Population Apoptotic (%) [10]: 73%
- Population Fragmented Nuclei (%) [10]: 16%
- Population Healthy Nuclei (%) [10]: 72%
- Population Hoechst High Intensity Objects (%) [10]: 2%
- Population Membrane Permeable-Phenotype (%) [10]: 9%
- Population Mitochondria Different-Phenotype (%) [10]: 7%
- Population Mitotic Cells (%) [10]: 26%
- Population Normal (%) [10]: 97%
- Population Pyknosed Nuclei (%) [10]: 10%
- Population Tubulin-Different-Phenotype (%) [10]: 6%
- Total Cell Count [10]: 180
- Population Apoptotic (%) [11]: 72%
- Population Fragmented Nuclei (%) [11]: 33%
- Population Healthy Nuclei (%) [11]: 25%
- Population Hoechst High Intensity Objects (%) [11]: 9%
- Population Membrane Permeable-Phenotype (%) [11]: 41%
- Population Mitochondria Different-Phenotype (%) [11]: 33%
- Population Mitotic Cells (%) [11]: 27%
- Population Normal (%) [11]: 90%
- Population Pyknosed Nuclei (%) [11]: 40%
- Population Tubulin-Different-Phenotype (%) [11]: 33%
- Total Cell Count [11]: 219
- Population Apoptotic (%) [12]: 56%
- Population Fragmented Nuclei (%) [12]: 19%
- Population Healthy Nuclei (%) [12]: 48%
- Population Hoechst High Intensity Objects (%) [12]: 5%
- Population Membrane Permeable-Phenotype (%) [12]: 35%
- Population Mitotic Cells (%) [12]: 43%
- Population Normal (%) [12]: 94%
- Population Pyknosed Nuclei (%) [12]: 32%
- Population Tubulin-Different-Phenotype (%) [12]: 28%
- Total Cell Count [12]: 98

From ChEMBL document CHEMBL5058577, “EUbOPEN Chemogenomics Library 2 (Multiplex)” (2022)
